This passage reports GI50 and Activity results from ChEMBL document CHEMBL4680226, “Design, synthesis, and evaluation of N-phenyl-4-(2-phenylsulfonamido)-benzamides as microtubule-targeting agents in drug-resistant cancer cells, displaying HDAC inhibitory response” (Eur J Med Chem, 2020).

Active and inactive are the calls of the source. No cut-off for these calls is given here.

One experiment relates to KB. Kind of experiment: Antiproliferative activity against human KB cells incubated for 48 hrs by SRB assay. It is filed as functional. The procedure, abridged:
(§1)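 KB parental and resistant sublines kept in RPMI 1640 with 5% FBS at 37 °C, 5% CO2. Cells plated, left overnight, then given graded compound concentrations for 48 h. A time-zero plate was fixed with 10% TCA at dosing. Cells were stained with 0.4% SRB in 1% acetic acid, unbound dye washed off, bound dye dissolved in 10 mM Tris base, and absorbance read at 515 nm.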
On the technique in general: Sulforhodamine B stains cellular protein and so reports cell mass.

The nature of experiment [1]: Antiproliferative activity against human KB-VIN cells incubated for 48 hrs by SRB assay. It is filed as functional. The note with it: KBVIN. The method, boiled down: as §1
The test system of experiment [2] is KB-VIN. Briefly: Cell cycle arrest in human KB-VIN cells assessed as increase in accumulation at sub-G1 phase at 0.01 to 0.1 uM measured after 24 hrs by propidium iodide staining based flow cytometry. In kind it is functional. The conditions noted are these: dose 0.01-0.1 µM. The procedure, abridged: (§2)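 Cells seeded at 2.5×10^5 per well and exposed to DMSO or compound for the stated times. They were washed in PBS and fixed overnight in ice-cold 70% ethanol at −20 °C. Staining used propidium iodide 80 µg/mL with 0.1% Triton X-100 and RNase A 100 µg/mL in PBS. DNA content was read by FACScan flow cytometry.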
(Flow cytometry measures light scatter and fluorescence of single cells or particles in a stream.)

Experiment [3] has as its system KB-VIN. Briefly: Induction of apoptosis in human KB-VIN cells assessed as increase in cleaved PARP expression at 0.1 uM measured after 24 hrs by Western blot analysis. It is filed as functional, cell-based. The procedure, abridged: (§3)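 Resistant KB cells attached overnight, then drug-treated at the stated concentrations and times (24 h or 48 h). Lysates were immunoblotted for cleaved PARP, caspase-3, -8 and -9, and γH2AX, with anti-mouse or anti-rabbit IgG secondaries.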
Background: Immunoblotting shows a protein as a band on a membrane.

Experiment [4] concerns KB-VIN. Briefly: Induction of apoptosis in human KB-VIN cells assessed as increase in cleaved caspase-3 expression at 0.1 uM measured after 24 hrs by Western blot analysis. It is filed as functional, cell-based. The procedure, abridged: as §3
Experiment [5] has as its system KB-VIN. Briefly: Induction of apoptosis in human KB-VIN cells assessed as increase in cleaved caspase-8 expression at 0.1 uM measured after 24 hrs by Western blot analysis. It is filed as functional, cell-based. The method, boiled down: as §3
In experiment [6] the test system is KB-VIN. Briefly: Induction of apoptosis in human KB-VIN cells assessed as increase in cleaved caspase-9 expression at 0.1 uM measured after 24 hrs by Western blot analysis. It is filed as functional, cell-based. The method, boiled down: as §3
The subject of experiment [7] is KB-VIN. Briefly: Induction of apoptosis in human KB-VIN cells assessed as increase in activated gammaH2AX expression at 0.1 uM measured after 24 hrs by Western blot analysis. In kind it is functional, cell-based. The procedure, abridged:
as §3

For experiment [8], the system named is KB-VIN. Kind of experiment: Cell cycle arrest in human KB-VIN cells assessed as increase in accumulation at sub-G1 phase at 0.1 uM measured after 48 hrs by propidium iodide staining based flow cytometry. In kind it is functional. The method, boiled down:
as §2

The subject of experiment [9] is KB-VIN. Kind of experiment: Induction of apoptosis in human KB-VIN cells assessed as increase in cleaved PARP expression at 0.1 uM measured after 48 hrs by Western blot analysis. In kind it is functional, cell-based. The method, boiled down:
as §3

Experiment [10] relates to KB-VIN. Kind of experiment: Induction of apoptosis in human KB-VIN cells assessed as increase in cleaved caspase-3 expression at 0.1 uM measured after 48 hrs by Western blot analysis. In kind it is functional, cell-based. The method, boiled down:
as §3

In experiment [11] the test system is KB-VIN. Kind of experiment: Induction of apoptosis in human KB-VIN cells assessed as increase in cleaved caspase-8 expression at 0.1 uM measured after 48 hrs by Western blot analysis. It is filed as functional, cell-based. The procedure, abridged:
as §3

The subject of experiment [12] is KB-VIN. Briefly: Induction of apoptosis in human KB-VIN cells assessed as increase in cleaved caspase-9 expression at 0.1 uM measured after 48 hrs by Western blot analysis. In kind it is functional, cell-based. The method, boiled down: as §3
For experiment [13], the system named is KB-VIN. Kind of experiment: Induction of apoptosis in human KB-VIN cells assessed as increase in activated gammaH2AX expression at 0.1 uM measured after 48 hrs by Western blot analysis. It is filed as functional, cell-based. The procedure, abridged: as §3
Experiment [14] has as its target T1, Tubulin (Homo sapiens) (UniProt P68371+Q9H4B7+P0DPH7+P68366+Q13509+Q71U36+P04350+Q3ZCM7+P07437+P68363+Q9BQE3+Q6PEY2+Q13885+Q9BVA1+Q9BUF5). Briefly: Induction of microtubule disruption in human KB-VIN cells at 1 uM measured after 24 hrs by DAPI staining based deconvolution fluorescence microscopic analysis. In kind it is cell-based. The method, boiled down: (§4)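 Cells on glass coverslips treated 24 h, fixed in 4% paraformaldehyde for 15 min, and permeabilized with 0.5% Triton X-100. Blocked in PBS/2% BSA, stained with anti-beta-tubulin (1:250) and Alexa 488 anti-mouse (1:250), and mounted with DAPI. Imaged by wide-field deconvolution microscopy.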

The target in experiment [15] is T1, Tubulin (Homo sapiens). Kind of experiment: Induction of microtubule disruption in human KB7D cells at 1 uM measured after 24 hrs by DAPI staining based deconvolution fluorescence microscopic analysis. In kind it is cell-based. The method, boiled down: as §4
Experiment [16] concerns the target T1, Tubulin (Homo sapiens). Briefly: Induction of microtubule disruption in human KB-VIN cells assessed as polymerized fraction at 0.01 uM measured after 16 hrs by SDS-PAGE analysis (reference value: 23.1 to 25.5%). In kind it is cell-based. The procedure, abridged:
(§5)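 KB-Vin or KB-7D cells treated 16 h, then lysed 5 min at 37 °C in the dark in hypotonic buffer (1% NP-40, 1 mmol/L MgCl2, 2 mmol/L EGTA, 50 mmol/L Tris-HCl pH 6.8, protease inhibitors). Spun 13000 rpm, 10 min, room temperature. Soluble supernatant and resuspended polymerized pellet run on SDS-PAGE.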

The target in experiment [17] is T1, Tubulin (Homo sapiens). Kind of experiment: Induction of microtubule disruption in human KB-VIN cells assessed as polymerized fraction at 0.1 uM measured after 16 hrs by SDS-PAGE analysis (reference value: 23.1 to 25.5%). It is filed as cell-based. The procedure, abridged:
as §5

Experiment [18] concerns the target T1, Tubulin (Homo sapiens). Kind of experiment: Induction of microtubule disruption in human KB-VIN cells assessed as polymerized fraction at 1 uM measured after 16 hrs by SDS-PAGE analysis (reference value: 23.1 to 25.5%). It is filed as cell-based. The method, boiled down:
as §5

The target in experiment [19] is T1, Tubulin (Homo sapiens). Briefly: Induction of microtubule disruption in human KB7D cells assessed as polymerized fraction at 0.01 uM measured after 16 hrs by SDS-PAGE analysis (reference value: 26.4 to 29%). It is filed as cell-based. The procedure, abridged:
as §5

Experiment [20] has as its target T1, Tubulin (Homo sapiens). Briefly: Induction of microtubule disruption in human KB7D cells assessed as polymerized fraction at 0.1 uM measured after 16 hrs by SDS-PAGE analysis (reference value: 26.4 to 29%). In kind it is cell-based. The method, boiled down:
as §5

In experiment [21] the target is T1, Tubulin (Homo sapiens). Kind of experiment: Induction of microtubule disruption in human KB7D cells assessed as polymerized fraction at 1 uM measured after 16 hrs by SDS-PAGE analysis (reference value: 26.4 to 29%). In kind it is cell-based. The procedure, abridged: as §5
In experiment [22] the target is T1, Tubulin (Homo sapiens). Kind of experiment: Induction of microtubule aggregation in human KB-VIN cells at 1 uM measured after 24 hrs by DAPI staining based deconvolution fluorescence microscopic analysis. It is filed as cell-based. The method, boiled down:
as §4

For experiment [23], the target named is T1, Tubulin (Homo sapiens). Kind of experiment: Induction of microtubule aggregation in human KB7D cells at 1 uM measured after 24 hrs by DAPI staining based deconvolution fluorescence microscopic analysis. In kind it is cell-based. The method, boiled down:
as §4

The target of experiment [24] is T1, Tubulin (Homo sapiens). Kind of experiment: Induction of microtubule aggregation in human KB-VIN cells assessed as polymerized fraction at 0.01 uM measured after 16 hrs by SDS-PAGE analysis (reference value: 34%). In kind it is cell-based. The method, boiled down:
as §5

For experiment [25], the target named is T1, Tubulin (Homo sapiens). Briefly: Induction of microtubule aggregation in human KB-VIN cells assessed as polymerized fraction at 0.1 uM measured after 16 hrs by SDS-PAGE analysis (reference value: 34%). It is filed as cell-based. The method, boiled down:
as §5

For experiment [26], the target named is T1, Tubulin (Homo sapiens). Briefly: Induction of microtubule aggregation in human KB-VIN cells assessed as polymerized fraction at 1 uM measured after 16 hrs by SDS-PAGE analysis (reference value: 34%). It is filed as cell-based. The procedure, abridged: as §5
The target in experiment [27] is T1, Tubulin (Homo sapiens). Briefly: Induction of microtubule aggregation in human KB7D cells assessed as polymerized fraction at 0.01 uM measured after 16 hrs by SDS-PAGE analysis (reference value: 34%). In kind it is cell-based. The method, boiled down: as §5
Experiment [28] addresses T1, Tubulin (Homo sapiens). Kind of experiment: Induction of microtubule aggregation in human KB7D cells assessed as polymerized fraction at 0.1 uM measured after 16 hrs by SDS-PAGE analysis (reference value: 34%). In kind it is cell-based. The method, boiled down: as §5
Experiment [29] concerns the target T1, Tubulin (Homo sapiens). Briefly: Induction of microtubule aggregation in human KB7D cells assessed as polymerized fraction at 1 uM measured after 16 hrs by SDS-PAGE analysis (reference value: 34%). In kind it is cell-based. The procedure, abridged:
as §5

The term GI50 denotes the concentration giving 50% growth inhibition. Low values mean more potent growth inhibition, high ones less potent growth inhibition. As for `CC[C@]1(O)C[C@H]2CN(CCc3c([nH]c4ccccc34)[C@@](C(=O)OC)(c3cc4c(cc3OC)N(C=O)[C@H]3[C@@](O)(C(=O)OC)[C@H](OC(C)=O)[C@]5(CC)C=CCN6CC[C@]43[C@@H]65)C2)C1` [VINCRISTINE], the GI50 came to 0.00186 µM with KB and 0.219 µM in [1]. Further, the result with KB-VIN [2], in the experiment on KB-VIN [3], in the experiment on KB-VIN [4], with KB-VIN [5], in the experiment with KB-VIN [6] and with KB-VIN [7] was Active. Moreover, the result in the experiment on KB-VIN [8], with KB-VIN [9], in the experiment on KB-VIN [10], in the experiment on KB-VIN [11], in the experiment on KB-VIN [12] and in the experiment on KB-VIN [13] was Active. The outcome at Tubulin (Homo sapiens) [14] and on Tubulin (Homo sapiens) [15] was Active. The Activity on Tubulin (Homo sapiens) [16] was 25.5%; on Tubulin (Homo sapiens) [17], 28.8%; on Tubulin (Homo sapiens) [18] it was 25.2%; on Tubulin (Homo sapiens) [19], 30.4%; on Tubulin (Homo sapiens) [20] it was 25.8%; at Tubulin (Homo sapiens) [21], 29.1%.
Consider `CC(=O)O[C@H]1C(=O)[C@@]2(C)[C@H]([C@H](OC(=O)c3ccccc3)[C@]3(O)C[C@H](OC(=O)[C@H](O)[C@@H](NC(=O)c4ccccc4)c4ccccc4)C(C)=C1C3(C)C)[C@]1(OC(C)=O)CO[C@@H]1C[C@@H]2O`, for which the result on Tubulin (Homo sapiens) [22] and on Tubulin (Homo sapiens) [23] was Active. Also, the Activity on Tubulin (Homo sapiens) [24] is 41.1%; on Tubulin (Homo sapiens) [25], 45.9%; at Tubulin (Homo sapiens) [26] it was 46.1%; on Tubulin (Homo sapiens) [27], 45.9%; on Tubulin (Homo sapiens) [28] it was 59.7%; on Tubulin (Homo sapiens) [29], 61.5%.
